dFosB act: enhances mouse delta FosB homodimer DNA binding; hit rate 0.99% among 340,000; activation, % at 25 µM; purified delta FosB, TAMRA-CDK5 oligo fluorescence polarization; percent of positive-control signal above neutral wells; P13346;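 active means mean activation above about 17%, with every replicate also reaching it, limit read from the data, passing the limit was not always enough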
PKA-R2B act: activators of human PKA-R2B complex; P22694+P31323; PKA-R2B holoenzyme dissociation, Cy5-IP20 fluorescence polarization; R2B truncated from residue 108, S112A mutant; 0% DMSO only, 100% 113 µM cGMP; activation, % at 11.4 µM; hit rate 0.079% among 340,000;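 active means activation above a cutoff set at the mean over all compounds plus 3 SD, cut at about 18% in these data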;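 further: higher means more holoenzyme dissociation and a rise in polarization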
PKA-R1A activ: PKA-R1A complex activation; P00514+P68181; PKA-R1A dissociation, Cy5-IP20 fluorescence polarization; scaled: DMSO 0%, 113 µM cGMP 100%; activation, % at 11.4 µM; hit rate 0.083% among 340,000;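 active means percent activation above the mean of all tested compounds plus 3 SD, cut at about 19% in these data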;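 further: higher means more PKAc released from R1A so a rise in polarization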
CAL PDZ FP-1: CAL PDZ (human) peptide binding inhibition; purified CAL PDZ, TMR-peptide fluorescence polarization, 1 h; inhibition, % at 24.9 µM; Q9HD26; hit rate 0.92% among 300,000; AID 602252;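 active means mean inhibition of at least 30% with at least half of replicates also reaching 30%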;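 further: 0% = DMSO neutral control and 100% = excess unlabeled competitor peptide PRC23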
NTR1 ag: NTR1 (human) agonism. NTR1-U2OS beta-arrestin-GFP spot imaging, agonist mode. activation, % at 20 µM. hit rate 0.17% among 330,000. AID 493036;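 active means activation at or above 40% of the spot to cytoplasm intensity ratio, with at least 20 cells analyzed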;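 further: 0% = DMSO without peptide and 100% = 100 nM NTR1 peptide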
Target sequence (P30989 whole entry, looked up): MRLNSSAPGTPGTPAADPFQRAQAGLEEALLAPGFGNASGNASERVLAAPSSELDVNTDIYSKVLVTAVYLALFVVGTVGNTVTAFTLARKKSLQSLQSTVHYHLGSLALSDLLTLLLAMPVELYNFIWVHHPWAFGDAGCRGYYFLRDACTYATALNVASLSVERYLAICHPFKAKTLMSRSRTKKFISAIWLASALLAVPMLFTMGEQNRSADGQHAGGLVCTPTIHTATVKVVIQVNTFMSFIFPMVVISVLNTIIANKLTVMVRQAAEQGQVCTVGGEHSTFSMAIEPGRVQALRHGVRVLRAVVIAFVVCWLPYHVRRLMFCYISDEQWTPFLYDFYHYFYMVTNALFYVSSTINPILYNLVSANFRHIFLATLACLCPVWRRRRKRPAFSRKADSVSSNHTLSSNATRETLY
CAL PDZ FP-2: inhibitors of human CAL PDZ peptide binding | hit rate 0.02% among 330,000 | AID 504414 | inhibition, % at 20 µM | purified CAL PDZ, TMR-peptide fluorescence polarization, 1 h | Q9HD26;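 active means highest replicate inhibition of at least 40%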;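 further: plate controls were DMSO neutral control wells for no effect and unlabeled competitor peptide control wells for full effect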
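Test system: tagged CAL PDZ domain / Buffer or medium: sodium phosphate/NaCl buffer pH 7.4 with TCEP, IgG, Thesit / Reagent: TMR-labelled reporter peptide T*-PRC34 bound in PDZ groove / Compound dosing: single point, 20 µM / Schedule: 1 h incubation at room temperature before polarization reading / Technique: fluorescence polarization (mP) / Benchmarks: unlabelled peptide, DMSO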
Starred values were filed as active, the others as inactive; . = no result shown. Most compounds without a hit are left out; they make up all but 2% or so of the library.

SMILES | dFosB act | PKA-R2B act | PKA-R1A activ | CAL PDZ FP-1 | NTR1 ag | CAL PDZ FP-2
CC(C)(C)[C@H]1COC(=O)CCCC/C=C\C[C@H](CC(=O)N(CCO)Cc2ccccc2)C(=O)N1 | -1.4 | 4.4 | -3.2 | 105.9* | -3.1 | -0.7
Cc1ccc(/C=C2/CNC/C(=C/c3ccc(C)cc3)C2=O)cc1 | -9.5 | -3.6 | -0.9 | 38.8* | . | -0.3
O=C(NCCCc1ccncc1)C1CCC(=O)N(Cc2cccc(F)c2)C1 (centres undefined) | 6.9 | 1.9 | -7.8 | -5.9 | -0.8 | -2.1
Cc1ccc(NC(=O)CN2CCCC2c2cccn2C)cc1C (centres undefined) | -0.2 | -12.8 | -6.0 | -5.9 | -0.5 | -0.7
Cc1ccc(-c2csc3ncnc(SCC(=O)NCC4CCCO4)c23)cc1 (centres undefined) | -24.6 | 0.0 | -7.6 | 32.9* | 2.6 | -0.9
C/C(=N\O)C1CC(CC(=O)O)C1(C)C (centres undefined) | -3.1 | 0.1 | -2.1 | 42.8* | . | 7.9
Nc1c(N(CCC2=CCCCC2)C(=O)COc2ccc([N+](=O)[O-])cc2)c(=O)[nH]c(=O)n1Cc1ccccc1 | 0.3 | 7.4 | -8.1 | 55.6* | . | -0.6
COc1cc(/C=N/NC(=O)c2cc3ccccc3cc2O)ccc1OCCN1CCCCC1 | 78.6* | -9.8 | -4.3 | -6.1 | 1.5 | -3.6
CN(C)CCCN(C(=O)c1nc2ccccc2s1)c1nc2ccc(F)cc2s1 | 13.6 | -4.1 | -6.4 | -0.9 | 1.3 | 0.3
CC(C)n1c(=S)[nH]c2c1c(=O)[nH]c(=O)n2C | -5.2 | -3.9 | 0.7 | 43.3* | 1.0 | -2.4
Cc1cc(/N=C/C=C2/N(C)c3ccccc3C2(C)C)n(CCC#N)n1 | -9.6 | -5.3 | -1.5 | 7.0 | . | -0.1
Cc1ccc(C)c(NC(=O)CN(C)C(=O)c2ccc(COc3ccccc3)cc2)c1 | . | -0.7 | -8.2 | . | . | .
C/C(=N\NC(=O)c1nnn(-c2nonc2N)c1C(C)C)c1cc(C)sc1C | -6.7 | 12.5 | -9.1 | -2.7 | 5.0 | -1.2
CCc1ccc(NC(=O)NCc2cccnc2)cc1 | 2.6 | 0.4 | -1.8 | -3.5 | 0.6 | -2.0
Cc1ccc(S(=O)(=O)NCc2ccccc2)cc1C(=O)N1CCCC(C(F)(F)F)C1 (centres undefined) | -6.9 | 2.0 | 6.2 | -1.1 | 1.9 | -3.2
O=C(NCc1ccccn1)c1ccc([N+](=O)[O-])cc1 | -2.8 | -8.9 | 3.0 | -2.2 | -1.1 | -2.3
Cc1ccc(NC(=O)CN2CCCC2c2cccn2C)c(Br)c1 (centres undefined) | -11.0 | 3.2 | -0.2 | 38.7* | 3.2 | -0.6
COc1ccc(CNC(=O)CCN2C(=S)NC(C)(C)CC2C)cc1 (centres undefined) | 4.4 | 2.2 | 10.4 | 64.9* | 0.0 | -1.8
COC(=O)c1c(NC(=O)CN(C)CC(=O)Nc2ccc(C)cc2)sc2c1CCC(C)C2 (centres undefined) | 5.7 | 2.6 | 13.2 | 68.6* | 15.6 | -0.3
CCN(CC)C(=O)CNC(=O)c1nn(-c2ccc(OC)c(Cl)c2)c(=O)c2ccccc12 | -24.9 | -1.9 | 9.2 | 0.6 | 0.3 | -1.3
Cc1nn(-c2ccccc2)c2nc(C(Cl)(Cl)Cl)[nH]c(=O)c12 | 2.0 | 3.6 | -2.2 | 59.2* | 5.7 | -0.7
CCN(CC(=O)Nc1cccc(OC)c1)C(=O)C1CC(=O)N(Cc2ccccc2Cl)C1 (centres undefined) | . | 4.9 | 2.9 | . | . | .
CC1=C(C(=O)OCc2ccccc2)C(c2ccccc2Br)NC(=O)N1 (centres undefined) | -9.5 | 4.8 | 4.8 | . | 0.9 | -0.9
Cc1cc(C(=O)NCc2ccc3c(c2)OCO3)ccc1[N+](=O)[O-] | -9.5 | 1.2 | 2.0 | 68.9* | 1.4 | .
COc1ccc(C(=O)Nc2c(N)nc(SCC(=O)NCC3CCCO3)[nH]c2=O)cc1OC (centres undefined) | -4.9 | 3.2 | -5.9 | 91.7* | 0.1 | -0.7
SMILES | dFosB act | PKA-R2B act | PKA-R1A activ | CAL PDZ FP-1 | NTR1 ag | CAL PDZ FP-2
O=C1CN(C(=O)COC(=O)COc2ccccc2)c2ccccc2N1 | -12.6 | -0.9 | 5.2 | 2.1 | 2.4 | 0.4
O=C(NCc1ccncc1)C(=O)N/N=C/c1ccccn1 | 7.3 | 2.5 | -16.6 | 55.6* | 2.0 | -1.5
CCOC(=O)c1ccccc1NC(=O)CSc1ccc(-c2ccccn2)nn1 | -18.5 | 8.7 | 7.7 | 50.7* | 1.4 | -1.9
CC[n+]1c(/C=C/c2ccc(N(C)C)cc2)ccc2ccccc21 | 53.5* | 0.4 | 1.8 | -3.1 | . | 1.9
O=C(CCN1CCN(c2ccccc2)CC1)NNC(=S)Nc1ccccc1Cl | -4.2 | -1.7 | -4.5 | 41.2* | 0.0 | -0.7
Cc1ccc(S(=O)(=O)N2C(=O)C(c3ccccc3)SC2=Nc2ccccc2)cc1 (centres undefined) | 42.7* | -3.9 | -4.8 | -12.8 | -0.8 | -0.6
CCOC(=O)c1[nH]ncc1[C@@H]1C[C@H]2CN(Cc3cccc(Cl)c3)C(=O)[C@]23CCCN13 | -12.5 | 2.9 | -6.8 | 45.6* | -0.4 | -0.5
Nc1c(C(=O)NCc2ccc3c(c2)OCO3)nnn1Cc1ccc(Br)cc1 | 20.2* | -18.9 | -5.0 | 2.8 | 4.4 | 11.8
CCN(CC)CCC(O)(c1ccc2c(c1)OCO2)c1cc(OC)c(OC)c(OC)c1 (centres undefined) | -12.1 | -3.3 | -8.7 | 6.9 | . | 0.0
CCOc1ccccc1N1C(=O)CN(Cc2ccc(OC)c(OC)c2)C1=S | -2.7 | 6.8 | -3.6 | 47.8* | -1.2 | .
NS(=O)(=O)c1cccc(NC(=O)CSc2nc3ccccc3c(=O)n2CC2CCCO2)c1 (centres undefined) | -11.9 | -9.3 | -9.9 | . | -0.2 | -3.0
O=C(NCCN1CCOCC1)C(=O)NCC1OCCN1S(=O)(=O)c1ccc(F)cc1 (centres undefined) | -4.5 | 9.7 | -5.6 | 83.0* | -0.4 | 2.9
Cc1cc(NC(=O)CN(C)S(=O)(=O)c2cccc(Cl)c2)no1 | -1.0 | 5.2 | -6.0 | 112.5* | -0.2 | -0.2
O=C(NC(=S)NC1CCN(Cc2ccccc2)CC1)c1ccc(F)cc1 | -2.7 | 1.3 | 4.9 | -0.6 | 7.0 | -1.2
COc1ccc(/C=N/NC(=O)CC(=O)N/N=C/c2ccc(OC)cc2)cc1 | 6.6 | -2.9 | -9.5 | -2.7 | 3.1 | -2.1
COc1cccc(NC(=O)C(NC2CCCC2)c2ccccc2)c1 (centres undefined) | -0.2 | 10.3 | -3.2 | -3.3 | 0.6 | 0.1
Cc1[nH]c(=O)[nH]c(=O)c1S(=O)(=O)Nc1ccc(F)c([N+](=O)[O-])c1 | 4.7 | 3.4 | -3.1 | -3.7 | -1.0 | 0.6
Cc1ccccc1NC(=O)Cc1nc(COC(=O)Cc2cccc(C(F)(F)F)c2)cs1 | . | -2.5 | 1.9 | . | . | .

Source: PubChem (several laboratories)
